Measurements pooled from the literature.
Protocols differ between the studies behind these lines.
Target: Misshapen-like kinase 1 (MINK1, Homo sapiens, UniProt Q8N4C8)

| SMILES | effect on | technique | tested at | remaining binding |
| --- | --- | --- | --- | --- |
| Nc1ncc2c(n1)-c1c([nH]c3ccc(C#CC4CC4)cc13)CCCC2 | binding | competition with immobilised ligand | 1 µM | 94% |
| C[C@@H](c1ccc(-n2cnc3c(N)ncnc32)cc1)N1CCc2nn(C)c(Cc3ccccc3)c2C1=O | binding | competition with immobilised ligand | 0.1 µM | 88% |
| CCN1CCN(Cc2ccc(C(=O)Nc3ccc(C)c(Oc4ccc5c(c4)CC(=O)N5)c3)cc2C(F)(F)F)CC1 | binding | competition with immobilised ligand | 1 µM | 100% |
| CC(C)(O)c1cncc(-c2nc3ccc(F)cc3n2C2CC2)c1 | cell-free assay | competition with immobilised ligand | 1 µM | 100% |
| C[C@@H]1CCN(c2nccc(-c3cnn4ncccc34)n2)C1 | binding | – | 1 µM | 74% |
| Cc1c[nH]c2nccc(Oc3c(F)cc(Nc4cc(Cl)nc(N)n4)cc3F)c12 | cell-free assay | competition with immobilised ligand | 0.1 µM | 100% |
| c1cnn2ncc(-c3ccnc(N4CCC45COC5)n3)c2c1 | binding | – | 1 µM | 68% |
| CN(C)C(=O)Cn1cc(-c2nc([C@@](C)(c3ccc(-c4cnc(N)nc4)cc3)C3CC3)no2)cn1 | cell-free assay | competition with immobilised ligand | 1 µM | 85% |
| COc1cnc(Nc2cccc(S(N)(=O)=O)c2)nc1N1CCN(c2ccccc2)C(=O)C1 | binding | competition with immobilised ligand | 1 µM | 78% |
| CSc1cccnc1N1CCN(Cc2nc3ccccc3[nH]2)CC1 | cell-free assay | competition with immobilised ligand | 1 µM | 89% |
| CN(C)c1nccc(-c2cnn3ncccc23)n1 | binding | – | 1 µM | 81% |
| c1cncc(-c2cccc(Nc3nccc(NC4CCCCC4)n3)c2)c1 | binding | competition with immobilised ligand | 10 µM | 4.8% |
| CC(=O)C1=C(C)N(c2cccc(C(F)(F)F)c2)C(=O)N[C@@H]1c1ccc(C#N)nc1 | cell-free assay | competition with immobilised ligand | 1 µM | 100% |
| O=C(Nc1c[nH]nc1C(=O)NC1CCNCC1)c1cc(F)cc(F)c1 | binding | competition with immobilised ligand | 1 µM | 93% |
| FC(F)(F)Oc1cccc(-c2cnc3ccc(-c4ccncc4)nn23)c1 | binding | competition with immobilised ligand | 5 µM | 7.2% |
| O=C(NCCCN1CCOCC1)c1ccc(Nc2nccc(-c3cc4ccccc4s3)n2)cc1 | binding | competition with immobilised ligand | 1 µM | 46% |
| CC1CCCN1c1nccc(-c2cnn3ncccc23)n1 (stereo not shown) | binding | – | 1 µM | 90% |
| O=C(O)[C@H]1[C@H](Cn2nnc3ccccc3c2=O)CC[C@@H]1C(=O)c1ccc(OCCC2CCOCC2)cc1 | cell-free assay | competition with immobilised ligand | 1 µM | 100% |
| CN(CCCC(F)(F)F)c1nccc(-c2cnn3ncccc23)n1 | binding | – | 1 µM | 100% |
| O=C(c1ccc(Nc2nccc(-c3cc4ccccc4s3)n2)cc1)N1CCC(N2CCCC2)CC1 | binding | competition with immobilised ligand | 1 µM | 57% |
| N[C@H]1CCN(c2nccc(-c3cnn4ncccc34)n2)C1 | binding | – | 1 µM | 100% |
| Cc1cnc(Nc2ccc(C(=O)N3CCC(N4CCCC4)CC3)cc2)nc1-c1cc2ccccc2s1 | binding | competition with immobilised ligand | 1 µM | 40% |
